What is called EC90 is the concentration needed for an effect of 90%. For orientation: EC50 means the concentration needed to bring the measured effect to its halfway point. In general, half-life refers to the time needed for the level to fall by half in the phase considered.

These results are taken from ChEMBL document CHEMBL3120066, “Discovery of a novel class of potent HCV NS4B inhibitors: SAR studies on piperazinone derivatives” (J Med Chem, 2014).

For one data set, the system named is Hepatitis C virus. The data set is described as follows: Antiviral activity against HCV1b infected in clone A and ET-lunet cells assessed as inhibition of viral replication after 4 days by RT-PCR analysis. The format is functional, organism-based, Hepacivirus hominis. As to conditions: genotype 1b, 96 h. In outline:
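Run in HCV genotype 1a and 1b replicon cells; each reported value is the mean of n = 2 independent determinations.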
With `CC(C)C[C@H]1CN(C(=O)/C=C/c2ccc(Br)cc2)[C@@H](CC(C)C)C(=O)N1`, the EC90 came out at 7800 nM.

With `CC[C@H](C)[C@H]1CN(C(=O)[C@@H]2C[C@H]2c2ccccc2)[C@@H](CC(C)C)C(=O)N1`, the EC90 was more than 10000 nM.

As to `CC(C)C[C@H]1C(=O)N[C@@H](CC(C(F)(F)F)C(F)(F)F)CN1C(=O)c1cc(-c2ccc(F)cc2)on1`, the EC90 was 7250 nM.

In the case of `CC(C)C[C@H]1CN(C(=O)c2cccc(-c3ccccc3)c2)[C@@H](CC(C)C)C(=O)N1`, the EC90 is more than 10000 nM.

For `CC(C)C[C@H]1CN(C(=O)c2cc(-c3ccc(F)cc3F)on2)[C@@H](CC(C)C)C(=O)N1`, the EC90 turned out to be 680 nM.

Turning to `CC(C)C[C@H]1C(=O)N[C@@H](c2ccsc2Cl)CN1C(=O)c1cc(-c2ccc(F)cc2)on1`, the EC90 came to 4 nM.

For `Cc1ccc([C@H]2CN(C(=O)c3cc(-c4ccc(F)cc4)on3)[C@@H](CC(C)C)C(=O)N2)cc1`, the EC90 was 760 nM.

Consider `CC(C)C[C@H]1CN(C(=O)/C=C/c2ccccc2Cl)[C@@H](CC(C)C)C(=O)N1`, for which the EC90 stood at 9700 nM.

On to `CC(C)C[C@H]1CN(C(=O)/C=C/c2ccc(N(C)C)cc2)[C@@H](CC(C)C)C(=O)N1`, for which the EC90 is more than 10000 nM.

With `CC(C)C[C@H]1C(=O)N[C@@H](C(C)C)CN1C(=O)c1cc(-c2ccc(F)cc2)on1`, the EC90 was 170 nM.

Turning to `CC(C)C[C@H]1C(=O)N[C@@H](c2ccc[nH]2)CN1C(=O)c1cc(-c2ccc(F)cc2)on1`, the EC90 is 680 nM.

On to `CC(C)C[C@H]1C(=O)N[C@@H](C2CCCC2)CN1C(=O)c1cc(-c2ccc(F)cc2)on1`, for which the EC90 stood at 90 nM.

In the case of `CC(C)C[C@H]1C(=O)N[C@@H](C2CC2)CN1C(=O)c1cc(-c2ccc(F)cc2)on1`, the EC90 was determined as 1100 nM.

As for `CC(C)C[C@H]1CN(C(=O)[C@@H]2C[C@H]2c2ccccc2)[C@@H](CC(C)C)CN1`, the EC90 was more than 10000 nM.

As to `CC(C)C[C@H]1CN(C(=O)c2cc(-c3ccccc3)[nH]n2)[C@@H](CC(C)C)C(=O)N1`, the EC90 is more than 10000 nM.

For `CC(C)C[C@H]1CN(C(=O)C#Cc2ccccc2)[C@@H](CC(C)C)C(=O)N1`, the 90% effect concentration (EC90) turned out to be 3200 nM.

Take `CC[C@@H](C)[C@H]1CN(C(=O)c2cc(-c3ccc(F)cc3)on2)[C@@H](CC(C)C)C(=O)N1`: the EC90 is more than 10000 nM.

In the case of `CC[C@H]1CN(C(=O)c2cc(-c3ccc(F)cc3)on2)[C@@H](CC(C)C)C(=O)N1`, the EC90 stood at 710 nM.

Consider `CSCC[C@H]1CN(C(=O)c2cc(-c3ccc(F)cc3)on2)[C@@H](CC(C)C)C(=O)N1`, for which the EC90 was determined as 390 nM.

Take `Cc1ccc(/C=C/C(=O)N2C[C@H](CC(C)C)NC(=O)[C@@H]2CC(C)C)cc1`: the EC90 was 5300 nM.

Take `CC(C)C[C@H]1CN(C(=O)c2cc(-c3ccc(N(C)C)cc3)on2)[C@@H](CC(C)C)C(=O)N1`: the EC90 is more than 10000 nM.

Regarding `C/C=C/[C@H]1CN(C(=O)c2cc(-c3ccc(F)cc3)on2)[C@@H](CC(C)C)C(=O)N1`, the EC90 stood at 60 nM.

Take `Cc1ccc([C@H]2CN(C(=O)c3cc(-c4ccc(F)cc4)on3)[C@@H](CC(C)C)C(=O)N2)s1`: the 90% effect concentration (EC90) came to 180 nM.

On to `CC(C)C[C@H]1C(=O)N[C@@H](c2ccsc2)CN1C(=O)c1cc(-c2ccc(F)cc2)on1`, for which the concentration for an effect of 90% (EC90) is 26 nM.

For `CC(C)C[C@H]1CN(C(=O)c2cn(-c3ccccc3)cn2)[C@@H](CC(C)C)C(=O)N1`, the EC90 is more than 10000 nM.

On to `CC(C)C[C@H]1C(=O)N[C@@H](C2CCCCC2)CN1C(=O)c1cc(-c2ccc(F)cc2)on1`, for which the EC90 was found to be 190 nM.

Regarding `CCCC[C@H]1CN(C(=O)c2cc(-c3ccc(F)cc3)on2)[C@@H](CC(C)C)C(=O)N1`, the EC90 was found to be 530 nM.

In the case of `CC(C)C[C@H]1CN(C(=O)c2ccc(-c3ccccc3)o2)[C@@H](CC(C)C)C(=O)N1`, the EC90 is more than 5800 nM.

Take `CC(C)C[C@H]1C(=O)N[C@@H](c2ccc(C(F)(F)F)cc2)CN1C(=O)c1cc(-c2ccc(F)cc2)on1`: the EC90 was 2750 nM.

As for `CC(C)C[C@H]1CN(C(=O)[C@@H]2C[C@H]2c2ccccc2)[C@@H](CC(C)C)C(=O)N1C`, the EC90 stood at 8800 nM.

For the compound `CC(C)C[C@H]1C(=O)N[C@@H](C2CCOCC2)CN1C(=O)c1cc(-c2ccc(F)cc2)on1`, the EC90 is 470 nM.

As to `CC[C@H]1C(=O)N[C@@H](CC(C)C)CN1C(=O)[C@@H]1C[C@H]1c1ccccc1`, the EC90 was more than 10000 nM.

For `CC(C)C[C@H]1C(=O)N[C@@H](C(C)(C)C)CN1C(=O)c1cc(-c2ccc(F)cc2)on1`, the concentration for an effect of 90% (EC90) came out at 1800 nM.

Consider `CC(C)C[C@H]1CN(C(=O)/C=C/c2ccc(F)c(F)c2)[C@@H](CC(C)C)C(=O)N1`, for which the EC90 stood at 1500 nM.

In the case of `CC(C)C[C@H]1CN(C(=O)c2cc(-c3ccc(C#N)cc3)on2)[C@@H](CC(C)C)C(=O)N1`, the EC90 was determined as 1530 nM.

On to `CC(C)C[C@H]1CN(C(=O)c2cc(-c3ccc(F)cc3)on2)[C@@H](CC(C)C)C(=O)N1`, for which the EC90 turned out to be 130 nM.

On to `CC(C)C[C@H]1CN(C(=O)c2csc(-c3ccccc3)n2)[C@@H](CC(C)C)C(=O)N1`, for which the EC90 is more than 7900 nM.

Turning to `CC(C)C[C@H]1CN(C(=O)c2cc(-c3ccc(Cl)cc3)on2)[C@@H](CC(C)C)C(=O)N1`, the EC90 was 290 nM.

For `CCC[C@H]1CN(C(=O)[C@@H]2C[C@H]2c2ccccc2)[C@@H](CC(C)C)C(=O)N1`, the EC90 amounted to 900 nM.

Regarding `CC(C)C[C@H]1CN(C(=O)c2coc(-c3ccccc3)n2)[C@@H](CC(C)C)C(=O)N1`, the EC90 was more than 10000 nM.

Consider `CC(C)C[C@H]1C(=O)N[C@@H](CN(C)C)CN1C(=O)c1cc(-c2ccc(F)cc2)on1`, for which the EC90 was found to be 2740 nM.

Regarding `CC(C)C[C@H]1CN(C(=O)/C=C/c2ccc(S(C)(=O)=O)cc2)[C@@H](CC(C)C)C(=O)N1`, the EC90 is more than 10000 nM.

Consider `CC(C)C[C@H]1C(=O)N[C@@H](CC(C)(C)C)CN1C(=O)c1cc(-c2ccc(F)cc2)on1`, for which the EC90 amounted to 2000 nM.

As to `CC(C)C[C@H]1C(=O)N[C@@H](c2nccs2)CN1C(=O)c1cc(-c2ccc(F)cc2)on1`, the EC90 is more than 10000 nM.

As for `CC(C)C[C@H]1C(=O)N[C@@H](C2CCSCC2)CN1C(=O)c1cc(-c2ccc(F)cc2)on1`, the EC90 stood at 870 nM.

For `CC(C)C[C@H]1CN(C(=O)c2cc(-c3ccc(F)c(F)c3)on2)[C@@H](CC(C)C)C(=O)N1`, the EC90 is 650 nM.

As to `CC(C)C[C@H]1CN(C(=O)/C=C/c2ccccc2)[C@@H](CC(C)C)C(=O)N1`, the EC90 is 2300 nM.

As to `Cc1ccc(-c2cc(C(=O)N3C[C@H](CC(C)C)NC(=O)[C@@H]3CC(C)C)no2)cc1`, the EC90 was 1540 nM.

For the compound `CC(C)C[C@H]1CN(C(=O)/C=C/c2ccc(Cl)cc2)[C@@H](CC(C)C)C(=O)N1`, the EC90 was 1600 nM.

Turning to `CC(C)C[C@H]1CN(C(=O)c2c[nH]c(-c3ccccc3)n2)[C@@H](CC(C)C)C(=O)N1`, the EC90 is more than 10000 nM.

In the case of `CC(C)C[C@H]1CN(C/C=C/c2ccccc2)[C@@H](CC(C)C)C(=O)N1`, the EC90 came to 3300 nM.

For the compound `CC(C)C[C@H]1CN(C(=O)c2cc(-c3ccccc3)on2)[C@@H](CC(C)C)C(=O)N1`, the EC90 came out at 1100 nM.

On to `CC(C)C[C@H]1CN(C(=O)/C=C/c2ccc([N+](=O)[O-])cc2)[C@@H](CC(C)C)C(=O)N1`, for which the EC90 is more than 10000 nM.

Turning to `CCc1cc2c(cc1F)c(C#N)c(-c1ccc(S(=O)(=O)N[C@@H](C)C(F)(F)F)cn1)n2-c1ncccn1`, the EC50 came out at 1.7 nM.

For `CC(C)C[C@H]1C(=O)N[C@@H](c2ncco2)CN1C(=O)c1cc(-c2ccc(F)cc2)on1`, the EC90 was more than 10000 nM.

Consider `COc1ccc(-c2cc(C(=O)N3C[C@H](CC(C)C)NC(=O)[C@@H]3CC(C)C)no2)cc1`, for which the EC90 came to 1350 nM.

In the case of `CC(C)C[C@H]1CN(C(=O)C2CC2)[C@@H](CC(C)C)C(=O)N1`, the EC90 is more than 10000 nM.

With `CC(C)C[C@H]1C(=O)N[C@@H](c2ccccc2F)CN1C(=O)c1cc(-c2ccc(F)cc2)on1`, the EC90 is 100 nM.

Take `CC(C)C[C@H]1CN(C(=O)/C=C/c2ccc(C(F)(F)F)cc2)[C@@H](CC(C)C)C(=O)N1`: the EC90 turned out to be 8100 nM.

Consider `CC(C)C[C@H]1C(=O)N[C@@H](CC2CC2)CN1C(=O)c1cc(-c2ccc(F)cc2)on1`, for which the EC90 was 450 nM.

`CC(C)C[C@H]1C(=O)N[C@@H](CO)CN1C(=O)c1cc(-c2ccc(F)cc2)on1`: the EC90 was more than 10000 nM.

As to `CC(C)C[C@@H]1CN(C(=O)[C@@H]2C[C@H]2c2ccccc2)[C@@H](CC(C)C)C(=O)N1`, the EC90 was more than 10000 nM.

On to `CC(C)C[C@H]1C(=O)N[C@@H](c2cc[nH]c2)CN1C(=O)c1cc(-c2ccc(F)cc2)on1`, for which the EC90 came out at 63 nM.

In the case of `CSC[C@H]1CN(C(=O)c2cc(-c3ccc(F)cc3)on2)[C@@H](CC(C)C)C(=O)N1`, the EC90 amounted to 240 nM.

Regarding `CC(C)C[C@H]1CN(C(=O)/C=C\c2ccccc2)[C@@H](CC(C)C)C(=O)N1`, the 90% effect concentration (EC90) is more than 10000 nM.

`CC(C)C[C@H]1CN(C(=O)c2noc(-c3ccccc3)n2)[C@@H](CC(C)C)C(=O)N1`: the EC90 was determined as 1400 nM.

As for `CC(C)C[C@H]1CN(C(=O)/C=C/c2ccc(F)cc2)[C@@H](CC(C)C)C(=O)N1`, the 90% effect concentration (EC90) came out at 1500 nM.

Regarding `COC[C@H]1CN(C(=O)c2cc(-c3ccc(F)cc3)on2)[C@@H](CC(C)C)C(=O)N1`, the EC90 is more than 10000 nM.

For the compound `Cc1ccsc1[C@H]1CN(C(=O)c2cc(-c3ccc(F)cc3)on2)[C@@H](CC(C)C)C(=O)N1`, the EC90 amounted to 680 nM.

For the compound `CC(C)C[C@H]1C(=O)N[C@@H](C2CCC2)CN1C(=O)c1cc(-c2ccc(F)cc2)on1`, the EC90 is 690 nM.

In the case of `COC(=O)c1ccc(/C=C/C(=O)N2C[C@H](CC(C)C)NC(=O)[C@@H]2CC(C)C)cc1`, the EC90 was more than 10000 nM.

For `CC(C)C[C@H]1CN(C(=O)/C=C/c2ccc(F)cc2F)[C@@H](CC(C)C)C(=O)N1`, the EC90 is 1500 nM.

On to `CC(C)C[C@H]1CN(C(=O)c2cc(-c3ccc(Br)cc3)on2)[C@@H](CC(C)C)C(=O)N1`, for which the EC90 was determined as 470 nM.

On to `CCC[C@H]1CN(C(=O)c2cc(-c3ccc(F)cc3)on2)[C@@H](CC(C)C)C(=O)N1`, for which the EC90 came out at 100 nM.

Consider `CC(C)C[C@H]1CN(C(=O)[C@@H]2C[C@H]2c2ccccc2)[C@H](CC(C)C)C(=O)N1`, for which the 90% effect concentration (EC90) was more than 10000 nM.

In the case of `CC(C)C[C@H]1CN(C(=O)c2cc(-c3ccc([N+](=O)[O-])cc3)on2)[C@@H](CC(C)C)C(=O)N1`, the EC90 came out at 2600 nM.

Tested on in another data set: not listed separately
The experiment in a line: Half life in human liver microsomes. The format is ADME.
Conditions: not given
A general note: Microsomes from liver hold many membrane-bound enzymes, among them those of drug oxidation.
The compound `CC(C)C[C@H]1C(=O)N[C@@H](C2CCCC2)CN1C(=O)c1cc(-c2ccc(F)cc2)on1` yielded a half-life of 29 min.

`C/C=C/[C@H]1CN(C(=O)c2cc(-c3ccc(F)cc3)on2)[C@@H](CC(C)C)C(=O)N1` returned a half-life of 17 min.
